Measurements collected from several papers.
Target: Mitogen-activated protein kinase 12 (MAPK12, Homo sapiens, UniProt P53778)
Residues used in one study (P53778 1-367): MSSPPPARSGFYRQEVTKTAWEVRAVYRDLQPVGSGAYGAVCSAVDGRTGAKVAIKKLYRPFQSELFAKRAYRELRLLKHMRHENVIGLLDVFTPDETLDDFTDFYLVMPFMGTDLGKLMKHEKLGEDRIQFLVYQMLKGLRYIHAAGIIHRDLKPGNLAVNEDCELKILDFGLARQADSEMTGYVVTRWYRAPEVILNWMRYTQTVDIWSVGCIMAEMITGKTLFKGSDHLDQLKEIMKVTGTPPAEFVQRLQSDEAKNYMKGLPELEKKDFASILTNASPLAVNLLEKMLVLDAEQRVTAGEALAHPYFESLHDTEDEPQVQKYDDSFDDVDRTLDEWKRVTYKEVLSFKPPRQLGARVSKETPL

Compound	read-out	technique	tested at	remaining binding [%]
O=C(Nc1cnc(Oc2ccc(F)cc2)nc1)N1CCc2ncccc2[C@@H]1c1ccc(F)cc1	cell-free assay	competition with immobilised ligand	1 µM	96
O=C(c1ccc(Nc2ncc(Cl)c(-c3cc4ccccc4s3)n2)cc1)N1CCC(N2CCCC2)CC1	binding	competition with immobilised ligand	1 µM	86
CCN1CCN(Cc2ccc(C(=O)Nc3ccc(C)c(Oc4ccc5c(c4)CC(=O)N5)c3)cc2C(F)(F)F)CC1	binding	competition with immobilised ligand	1 µM	100
O=C(NCCCN1CCOCC1)c1ccc(Nc2nccc(-c3cc4ccccc4s3)n2)cc1	binding	competition with immobilised ligand	1 µM	100
Cc1cc(NC(=O)c2cccc(S(F)(F)(F)(F)F)c2)cc(-n2ccn3nc(-c4cccnc4)cc23)c1	cell-free assay	competition with immobilised ligand	1 µM	41.7
CN(c1nccc(-c2cnn3ncccc23)n1)C1CC1	binding	–	1 µM	100
O=C(NCC1CCOCC1)c1n[nH]cc1NC(=O)c1c(F)cccc1F	binding	competition with immobilised ligand	1 µM	100
COc1ncc2cc3ccccc3nc2c1C#N	cell-free assay	competition with immobilised ligand	5 µM	96
CN(C)c1nccc(-c2cnc3ncccn23)n1	binding	–	1 µM	90
Cc1c[nH]c2nccc(Oc3c(F)cc(Nc4cc(Cl)nc(N)n4)cc3F)c12	cell-free assay	competition with immobilised ligand	0.1 µM	100
F[C@@H]1CCN(c2nccc(-c3cnn4ncccc34)n2)C1	binding	–	1 µM	100
CC1=C(C#N)C(c2ccc3c(c2)c(NC(=O)c2ccccc2C)nn3C)C(C#N)=C(C)N1	cell-free assay	competition with immobilised ligand	1 µM	68
O=C(c1ccc(Nc2ncc(Cl)c(-c3ccc(Cl)s3)n2)cc1)N1CCC(N2CCCC2)CC1	binding	competition with immobilised ligand	1 µM	100
c1cncc(-c2cccc(Nc3nccc(NC4CCCCC4)n3)c2)c1	binding	competition with immobilised ligand	10 µM	84
CN(C)c1nccc(-c2cnn3ncccc23)n1	binding	–	1 µM	60
Cc1cc(Nc2nccc(C)n2)cc(-c2cnc([C@@]3(O)CC[C@H](C(=O)O)C(C)(C)C3)s2)c1	binding	competition with immobilised ligand	1 µM	31.2
Cc1cnn2ncc(-c3ccnc(N(C)C)n3)c2c1	binding	–	1 µM	85
COc1cnc(Nc2cccc(S(N)(=O)=O)c2)nc1N1CCN(c2ccccc2)CC1	binding	competition with immobilised ligand	1 µM	91
C[C@H]1CCN(c2nccc(-c3cnn4ncccc34)n2)C1	binding	–	1 µM	37
Cc1nc(N2CC[C@@H](O)C2)ncc1-c1cc(C(F)(F)F)cc2[nH]ncc12	binding	competition with immobilised ligand	1 µM	100
